Columns and labels:
Format in all cases: functional
Details in all cases: read-out: GI
[1] = test system: NCI-H460; assay: Antitumor activity against human NCI-H460 cells assessed as growth inhibition at 10 uM relative to control
Outline: (§1)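 After drug addition, plates were incubated 48 h at 37 °C under 5% CO2. Adherent cells were fixed with cold TCA (10% final, 60 min, 4 °C) and suspension cells with 16% final TCA. Staining used 0.4% SRB in 1% acetic acid, solubilized in 10 mM trizma, read at A515. Percent growth was calculated from time-zero, control and treated absorbances.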

[2] = test system: OVCAR-8; assay: Antitumor activity against human OVCAR-8 cells assessed as growth inhibition at 10 uM relative to control; outline: as §1
[3] = test system: DU-145; assay: Antitumor activity against human DU-145 cells assessed as growth inhibition at 10 uM relative to control; outline: as §1
[4] = test system: K562; assay: Antitumor activity against human K562 cells assessed as growth inhibition at 10 uM relative to control; outline: as §1
[5] = test system: CAKI-1; assay: Antitumor activity against human CAKI-1 cells assessed as growth inhibition at 10 uM relative to control; outline: as §1
[6] = test system: TK-10; assay: Antitumor activity against human TK-10 cells assessed as growth inhibition at 10 uM relative to control
Outline: (§2)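 Drug exposure 48 h at 37 °C, 5% CO2. Adherent cells fixed with cold TCA (10% final), suspension cells with TCA (16% final). Stained with 0.4% SRB in 1% acetic acid, dissolved in 10 mM Tris, A515. Growth relative to time-zero and untreated control.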

[7] = test system: MCF7; assay: Antitumor activity against human MCF7 cells assessed as growth inhibition at 10 uM relative to control; outline: as §1
[8] = test system: EKVX; assay: Antitumor activity against human EKVX cells assessed as growth inhibition at 10 uM relative to control; outline: as §1
[9] = test system: SR; assay: Antitumor activity against human SR cells assessed as growth inhibition at 10 uM relative to control; outline: as §2
[10] = test system: 786-0; assay: Antitumor activity against human 786-0 cells assessed as growth inhibition at 10 uM relative to control; outline: as §1
[11] = test system: A549; assay: Antitumor activity against human A549 cells assessed as growth inhibition at 10 uM relative to control; outline: as §1
[12] = test system: SF-539; assay: Antitumor activity against human SF-539 cells assessed as growth inhibition at 10 uM relative to control; outline: as §1
[13] = test system: NCI-H226; assay: Antitumor activity against human NCI-H226 cells assessed as growth inhibition at 10 uM relative to control; outline: as §1
[14] = test system: T47D; assay: Antitumor activity against human T47D cells assessed as growth inhibition at 10 uM relative to control; outline: as §2
[15] = test system: RXF 393; assay: Antitumor activity against human RXF 393 cells assessed as growth inhibition at 10 uM relative to control; outline: as §1
[16] = test system: UO-31; assay: Antitumor activity against human UO-31 cells assessed as growth inhibition at 10 uM relative to control; outline: as §2
[17] = test system: U-251; assay: Antitumor activity against human U-251 cells assessed as growth inhibition at 10 uM relative to control; outline: as §2
[18] = test system: Hs-578T; assay: Antitumor activity against human Hs-578T cells assessed as growth inhibition at 10 uM relative to control; outline: as §1
[19] = test system: SK-MEL-2; assay: Antitumor activity against human SK-MEL-2 cells assessed as growth inhibition at 10 uM relative to control; outline: as §1
[20] = test system: UACC-62; assay: Antitumor activity against human UACC-62 cells assessed as growth inhibition at 10 uM relative to control; outline: as §2
[21] = test system: A498; assay: Antitumor activity against human A498 cells assessed as growth inhibition at 10 uM relative to control; outline: as §1
[22] = test system: NCI-H322M; assay: Antitumor activity against human NCI-H322M cells assessed as growth inhibition at 10 uM relative to control; outline: as §1
[23] = test system: SK-OV-3; assay: Antitumor activity against human SK-OV-3 cells assessed as growth inhibition at 10 uM relative to control; outline: as §2
[24] = test system: LOX IMVI; assay: Antitumor activity against human LOX IMVI cells assessed as growth inhibition at 10 uM relative to control; outline: as §1
[25] = test system: ACHN; assay: Antitumor activity against human ACHN cells assessed as growth inhibition at 10 uM relative to control; outline: as §1
[26] = test system: NCI-H522; assay: Antitumor activity against human NCI-H522 cells assessed as growth inhibition at 10 uM relative to control; outline: as §1
[27] = test system: HCC 2998; assay: Antitumor activity against human HCC 2998 cells assessed as growth inhibition at 10 uM relative to control; outline: as §1
[28] = test system: SN12C; assay: Antitumor activity against human SN12C cells assessed as growth inhibition at 10 uM relative to control; outline: as §2
[29] = test system: CCRF-CEM; assay: Antitumor activity against human CCRF-CEM cells assessed as growth inhibition at 10 uM relative to control; outline: as §1
[30] = test system: MDA-MB-231; assay: Antitumor activity against human MDA-MB-231 cells assessed as growth inhibition at 10 uM relative to control; outline: as §1
[31] = test system: MDA-MB-435; assay: Antitumor activity against human MDA-MB-435 cells assessed as growth inhibition at 10 uM relative to control; outline: as §1
[32] = test system: BT-549; assay: Antitumor activity against human BT-549 cells assessed as growth inhibition at 10 uM relative to control; outline: as §1
[33] = test system: COLO 205; assay: Antitumor activity against human COLO 205 cells assessed as growth inhibition at 10 uM relative to control; outline: as §1
[34] = test system: SF-268; assay: Antitumor activity against human SF-268 cells assessed as growth inhibition at 10 uM relative to control; outline: as §1
[35] = test system: OVCAR-5; assay: Antitumor activity against human OVCAR-5 cells assessed as growth inhibition at 10 uM relative to control; outline: as §1
[36] = test system: HT-29; assay: Antitumor activity against human HT-29 cells assessed as growth inhibition at 10 uM relative to control; outline: as §1
[37] = test system: SNB-19; assay: Antitumor activity against human SNB-19 cells assessed as growth inhibition at 10 uM relative to control; outline: as §2
[38] = test system: HCT-15; assay: Antitumor activity against human HCT-15 cells assessed as growth inhibition at 10 uM relative to control; outline: as §1
[39] = test system: IGROV-1; assay: Antitumor activity against human IGROV-1 cells assessed as growth inhibition at 10 uM relative to control; outline: as §1
[40] = test system: NCI/ADR-RES; assay: Antitumor activity against human NCI-ADR-RES cells assessed as growth inhibition at 10 uM relative to control; outline: as §1
[41] = test system: PC-3; assay: Antitumor activity against human PC-3 cells assessed as growth inhibition at 10 uM relative to control; outline: as §1
[42] = test system: SK-MEL-5; assay: Antitumor activity against human SK-MEL-5 cells assessed as growth inhibition at 10 uM relative to control; outline: as §2
[43] = test system: SK-MEL-28; assay: Antitumor activity against human SK-MEL-28 cells assessed as growth inhibition at 10 uM relative to control; outline: as §2
[44] = test system: MOLT-4; assay: Antitumor activity against human MOLT-4 cells assessed as growth inhibition at 10 uM relative to control; outline: as §1
[45] = test system: NCI-H23; assay: Antitumor activity against human NCI-H23 cells assessed as growth inhibition at 10 uM relative to control; outline: as §1
[46] = test system: HL-60; assay: Antitumor activity against human HL-60 cells assessed as growth inhibition at 10 uM relative to control; outline: as §1

CSc1nc(-c2ccc(Cl)cc2)c(C#N)c(N2CCOCC2)n1
inhibition of growth at 10 µM [1]: < 1%
inhibition of growth at 10 µM [2]: < 1%
inhibition of growth at 10 µM [3]: < 1%
inhibition of growth at 10 µM [4]: 19.9%
inhibition of growth at 10 µM [5]: 13.7%
inhibition of growth at 10 µM [6]: < 1%
inhibition of growth at 10 µM [7]: 1%
inhibition of growth at 10 µM [8]: 15.1%
inhibition of growth at 10 µM [9]: 22.7%
inhibition of growth at 10 µM [10]: 11%
inhibition of growth at 10 µM [11]: 10.8%
inhibition of growth at 10 µM [12]: < 1%
inhibition of growth at 10 µM [13]: 17.5%
inhibition of growth at 10 µM [14]: 33%
inhibition of growth at 10 µM [15]: < 1%
inhibition of growth at 10 µM [16]: 27.1%
inhibition of growth at 10 µM [17]: < 1%
inhibition of growth at 10 µM [18]: < 1%
inhibition of growth at 10 µM [19]: < 1%
inhibition of growth at 10 µM [20]: < 1%
inhibition of growth at 10 µM [21]: 54.3%
inhibition of growth at 10 µM [22]: < 1%
inhibition of growth at 10 µM [23]: 11%
inhibition of growth at 10 µM [24]: < 1%
inhibition of growth at 10 µM [25]: < 1%
inhibition of growth at 10 µM [26]: 30.2%
inhibition of growth at 10 µM [27]: < 1%
inhibition of growth at 10 µM [28]: < 1%
inhibition of growth at 10 µM [29]: < 1%
inhibition of growth at 10 µM [30]: < 1%
inhibition of growth at 10 µM [31]: < 1%
inhibition of growth at 10 µM [32]: 21.8%
inhibition of growth at 10 µM [33]: < 1%
inhibition of growth at 10 µM [34]: 13.9%
inhibition of growth at 10 µM [35]: < 1%
inhibition of growth at 10 µM [36]: 15.3%
inhibition of growth at 10 µM [37]: 20.1%
inhibition of growth at 10 µM [38]: < 1%
inhibition of growth at 10 µM [39]: 11.8%
inhibition of growth at 10 µM [40]: 12%
inhibition of growth at 10 µM [41]: < 1%
inhibition of growth at 10 µM [42]: < 1%
inhibition of growth at 10 µM [43]: < 1%
inhibition of growth at 10 µM [44]: < 1%
inhibition of growth at 10 µM [45]: 10.8%
inhibition of growth at 10 µM [46]: < 1%

N#Cc1c(-c2ccc(Cl)cc2)nc(NN)nc1N1CCOCC1
inhibition of growth at 10 µM [1]: < 1%
inhibition of growth at 10 µM [2]: < 1%
inhibition of growth at 10 µM [3]: < 1%
inhibition of growth at 10 µM [4]: < 1%
inhibition of growth at 10 µM [5]: 20.8%
inhibition of growth at 10 µM [6]: < 1%
inhibition of growth at 10 µM [7]: 1%
inhibition of growth at 10 µM [8]: 14.3%
inhibition of growth at 10 µM [9]: 26.9%
inhibition of growth at 10 µM [10]: < 1%
inhibition of growth at 10 µM [11]: < 1%
inhibition of growth at 10 µM [12]: 12.3%
inhibition of growth at 10 µM [13]: 14.1%
inhibition of growth at 10 µM [14]: 17.4%
inhibition of growth at 10 µM [15]: < 1%
inhibition of growth at 10 µM [16]: 34.1%
inhibition of growth at 10 µM [17]: < 1%
inhibition of growth at 10 µM [18]: < 1%
inhibition of growth at 10 µM [19]: < 1%
inhibition of growth at 10 µM [20]: 10.7%
inhibition of growth at 10 µM [21]: 27.8%
inhibition of growth at 10 µM [22]: < 1%
inhibition of growth at 10 µM [23]: < 1%
inhibition of growth at 10 µM [24]: < 1%
inhibition of growth at 10 µM [25]: < 1%
inhibition of growth at 10 µM [26]: < 1%
inhibition of growth at 10 µM [27]: < 1%
inhibition of growth at 10 µM [28]: < 1%
inhibition of growth at 10 µM [29]: < 1%
inhibition of growth at 10 µM [30]: 14.5%
inhibition of growth at 10 µM [31]: < 1%
inhibition of growth at 10 µM [32]: < 1%
inhibition of growth at 10 µM [33]: < 1%
inhibition of growth at 10 µM [34]: < 1%
inhibition of growth at 10 µM [35]: < 1%
inhibition of growth at 10 µM [36]: < 1%
inhibition of growth at 10 µM [37]: < 1%
inhibition of growth at 10 µM [38]: < 1%
inhibition of growth at 10 µM [39]: 15.9%
inhibition of growth at 10 µM [40]: < 1%
inhibition of growth at 10 µM [41]: < 1%
inhibition of growth at 10 µM [42]: < 1%
inhibition of growth at 10 µM [43]: < 1%
inhibition of growth at 10 µM [44]: < 1%
inhibition of growth at 10 µM [45]: 11.7%
inhibition of growth at 10 µM [46]: < 1%
